Assay results gathered from unrelated publications.
Protocols differ between the studies behind these lines. In brackets after ≈: the same amount, converted by molar mass.

SMILES | organism | assay | test system | setting | endpoint | result
N#Cc1ccc(/C=C/c2nc3ccccc3c(=O)n2-c2cccc(C(=O)NCCC(=O)O)c2)cc1 | Enterococcus faecium | microbial growth, broth dilution | NCTC7171 |  | MIC | > 128 µg/mL
Cl.NCCCc1ccc(Oc2ccc(-c3noc(-c4ccc(O)cc4)n3)cc2)cc1 | Enterococcus faecium | microbial growth, broth dilution |  | 24 h | MIC | 2 µg/mL
C[C@@H]1[C@H](O)[C@@H](C)/C=C/C=C/C=C/C=C/C=C/C=C/C=C/[C@H](O[C@@H]2O[C@H](C)[C@@H](O)[C@H](N)[C@@H]2O)C[C@@H]2O[C@](O)(C[C@@H](O)C[C@@H](O)[C@H](O)CC[C@@H](O)C[C@@H](O)CC(=O)O[C@H]1C)C[C@H](O)[C@H]2C(=O)O | Candida albicans | microbial growth, broth dilution | ATCC90028 |  | IC50 | 0.26 µg/mL
COc1cc2c(cc1Nc1nc(Nc3cccc(F)c3C(N)=O)c3cc[nH]c3n1)N(C(=O)CN1CCN(C(C)C)CC1)CC2 | Trypanosoma brucei | parasite growth |  |  | EC50 | 0.2 µM
O=C(O)c1cn(C2CC2)c2cc(N3CCNCC3)c(F)cc2c1=O | Mycobacterium intracellulare | microbial killing | ATCC23068 |  | MBC | 3 µM (≈ 0.994 µg/mL)
Cl.Oc1cccc2c1[nH]c1c(C3=CC4(O)CC/C=C\CCCCN5CCC3C3(CC6/C=C\CCCCN6C43)C5)nccc12 (single isomer, unassigned; (+)) | Mycobacterium intracellulare | microbial growth, resazurin | ATCC23068 |  | IC50 | 0.22 µg/mL
N#Cc1ccc(/C=C/c2nc3ccncc3c(=O)n2-c2cccc(C(=O)O)c2)cc1 | Enterococcus faecium | microbial growth, broth dilution | NCTC7171 |  | MIC | > 128 µg/mL
C[C@@H](Oc1cc(-n2cnc3ccc(OCC4CCN(C)CC4)cc32)sc1C(N)=O)c1ccccc1C(F)(F)F | Trypanosoma brucei | parasite growth |  |  | EC50 | 0.0158 µM
O=C(O)c1cn(C2CC2)c2cc(N3CCNCC3)c(F)cc2c1=O | Mycobacterium intracellulare | microbial growth | ATCC23068 |  | IC50 | 0.3 µg/mL
CC(C)Oc1c(NC(=O)c2ccc(NC(=O)c3ccc(NC(=O)[C@H](CC(N)=O)NC(=O)c4ccc(NC(=O)c5ccc(C#N)cn5)cc4)cc3)c(OC(C)C)c2O)ccc(C(=O)O)c1O | Citrobacter freundii | microbial growth | DSM30039 |  | MIC | 0.5 µg/mL (≈ 0.564 µM)
O=C(O)Cc1cccc(Oc2ccc(-c3noc(-c4ccc(O)cc4)n3)cc2)c1 | Enterococcus faecium | microbial growth, broth dilution |  | 24 h | MIC | > 32 µg/mL
CCCCCCCCCCCCCC(O)CC(O)CO (centres unmarked) | Candida albicans | microbial growth, broth dilution | ATCC90028 |  | IC50 | > 200 µg/mL
CN1CCC(n2cnc(-c3ccc(F)cc3)c2-c2ccnc(Nc3ccccc3)n2)CC1 | Trypanosoma brucei | parasite growth |  |  | EC50 | 0.501 µM
NC(=O)c1cccc(-n2c(/C=C/c3ccc(Cl)cc3)nc3ccncc3c2=O)c1 | Enterococcus faecium | microbial growth, broth dilution | NCTC7171 |  | MIC | > 128 µg/mL
C[C@@H]1[C@H](O)[C@@H](C)/C=C/C=C/C=C/C=C/C=C/C=C/C=C/[C@H](O[C@@H]2O[C@H](C)[C@@H](O)[C@H](N)[C@@H]2O)C[C@@H]2O[C@](O)(C[C@@H](O)C[C@@H](O)[C@H](O)CC[C@@H](O)C[C@@H](O)CC(=O)O[C@H]1C)C[C@H](O)[C@H]2C(=O)O | Candida albicans | microbial killing | ATCC90028 |  | MFC | 1.25 µg/mL (≈ 1.35 µM)
O=C(Nc1ccccc1-c1ccc(F)c(F)c1)c1nccnc1C(F)(F)F | Monilinia fructicola | microbial growth |  |  | EC50 | 0.11 µg/mL
O=S(=O)(CCOCc1ccc(-c2ccc3ncnc(Nc4ccc(OCc5cccc(F)c5)c(Cl)c4)c3c2)o1)c1ccccc1 | Trypanosoma brucei | parasite growth |  |  | EC50 | 1.58 µM
O=C(O)c1ccc(-c2c[nH]c3ncc(-c4ccccc4)cc23)cc1C1CCCC1 | Plasmodium berghei | parasite growth, luciferase | human | liver stage | IC50 | 1.2 µM
C[N+](C)(C)CCc1ccc(Oc2ccc(-c3noc(-c4ccc(O)cc4)n3)cc2)cc1.[I-] | Enterococcus faecium | microbial growth, broth dilution |  | 24 h | MIC | 8 µg/mL

SMILES | organism | assay | test system | setting | endpoint | result
CS(=O)(=O)CCNCc1ccc(-c2ccc3ncnc(Nc4ccc(OCc5cccc(C(F)(F)F)c5)cc4)c3c2)o1 | Trypanosoma brucei | parasite growth |  |  | EC50 | 2 µM
CC(=O)NCc1cccc(-n2c(/C=C/c3ccc(C#N)cc3)nc3ccccc3c2=O)c1 | Enterococcus faecium | microbial growth, broth dilution | NCTC7171 |  | MIC | > 128 µg/mL
COc1cc2ncn(-c3cc(O[C@H](C)c4ccccc4Cl)c(C(N)=O)s3)c2cc1OC | Plasmodium berghei | parasite growth, luciferase | human | liver stage | IC50 | 7 µM
Oc1ccc(-c2nc(-c3ccc(Oc4ccccc4)cc3)no2)cc1 | Enterococcus faecium | microbial growth, broth dilution |  | 24 h | MIC | 2 µg/mL (≈ 6.05 µM)
NS(=O)(=O)c1ccc(NC=C2C(=O)Nc3ccc4ncsc4c32)cc1 | Trypanosoma brucei | parasite growth |  |  | EC50 | 12.6 µM
Cl.NCc1ccc(Oc2ccc(-c3noc(-c4ccc(O)cc4)n3)cc2)cc1 | Enterococcus faecium | microbial growth, broth dilution |  | 24 h | MIC | 4 µg/mL
C#CCCCCCCCCC=CCC(O)CC(O)CO (centres unmarked) | Mycobacterium intracellulare | microbial growth, resazurin | ATCC23068 |  | IC50 | > 200 µg/mL
NS(=O)(=O)c1ccc(N/N=C2\C(=O)Nc3ccc4ncccc4c32)cc1 | Trypanosoma brucei | parasite growth |  |  | EC50 | 0.0794 µM
CC(=O)Oc1ccc(-n2c(/C=C/c3ccc([N+](=O)[O-])cc3)nc3ccccc3c2=O)cc1 | Enterococcus faecium | microbial growth, broth dilution | NCTC7171 |  | MIC | 32 µg/mL (≈ 74.9 µM)
CCn1c(-c2nonc2N)nc2c(C#CC(C)(C)O)ncc(OC3CCNCC3)c21 | Plasmodium berghei | parasite growth, luciferase | human | liver stage | IC50 | 7.3 µM
N#Cc1ccc(/C=C/c2nc3ccccc3c(=O)n2-c2cccc(CC(=O)O)c2)cc1 | Enterococcus faecium | microbial growth, broth dilution | NCTC7171 |  | MIC | > 128 µg/mL
CC(CN)c1ccc(Oc2ccc(-c3noc(-c4ccc(O)cc4)n3)cc2)cc1.Cl (racemic) | Enterococcus faecium | microbial growth, broth dilution |  | 24 h | MIC | 4 µg/mL
COC(=O)Cc1ccc(/C=C/c2nc3ccccc3c(=O)n2-c2cccc(C(=O)O)c2)cc1 | Enterococcus faecium | microbial growth, broth dilution | NCTC7171 |  | MIC | > 128 µg/mL
NS(=O)(=O)c1ccc(N/N=C2\C(=O)Nc3ccc(Cl)cc32)cc1 | Trypanosoma brucei | parasite growth |  |  | EC50 | 1.58 µM
CS(=O)(=O)NCc1cccc(-n2c(/C=C/c3ccc(C#N)cc3)nc3ccccc3c2=O)c1 | Enterococcus faecium | microbial growth, broth dilution | NCTC7171 |  | MIC | > 128 µg/mL
CC1=C(C(=O)Nc2cc3cn[nH]c3cc2F)C(c2ccc(C(F)(F)F)cc2)CC(=O)N1 (centres unmarked) | Plasmodium berghei | parasite growth, luciferase | human | liver stage | IC50 | 4.7 µM
Cl.NCCc1ccc(Oc2ccc(-c3noc(-c4ccc(O)cc4)n3)cc2)cc1 | Enterococcus faecium | microbial growth, broth dilution |  | 24 h | MIC | 4 µg/mL
Cc1ccc2c(-c3ccnc(Nc4ccccc4)n3)c(-c3ccc(F)cc3)nn2n1 | Plasmodium berghei | parasite growth, luciferase | human | liver stage | IC50 | 5.5 µM
C=CCCCCCCCCCCCC(O)CC(O)CO (centres unmarked) | Mycobacterium intracellulare | microbial growth, resazurin | ATCC23068 |  | IC50 | > 200 µg/mL
